Experimental data taken from PubChem BioAssay AID1235 (PCMD, 2008).
The campaign covered roughly 62,000 compounds. About 50 (0.08%) were called active.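 The calls were made as follows: active = inhibition above 30% in each of the two pooled mixtures holding the compound, so the lower value exceeds 30%; inactive = the rest.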 Shown is part of a subset that was picked to be rich in actives.

Test: alternative complement pathway inhibitors, primary screen, biochemical, ELISA, human serum, orthogonally pooled compounds (AID 1235);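 also: 0% = serum in Mg-EGTA without compound and 100% = EDTA serum blank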
Details: LPS-coated ELISA, C3 deposition, tested in compound mixtures, at 5 µM, active compounds read high
How it was run: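 Assay system: human serum alternative complement pathway, C3 deposition on LPS-coated wells; Dosing: 5 µM per compound in ten-compound mixtures; Detection: Anti-C3 ELISA, OD 450 nm; Buffer or medium: Mg2+-EGTA GVB++ buffer containing human serum at 1:15 dilution; Timing: 1 h at 37 °C; Replication: two different pools per compound.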

inhibition, inactive:
Cc1ccccc1CSc1nnc(-c2ccccn2)n1N 12.7%
COCCn1nnnc1C(c1ccccc1Cl)N1CCN(c2ccccc2OC)CC1 (stereo unspecified) 9.52%
COc1cc(Cl)c(C)cc1NC(=O)CSc1nnc(-c2ccco2)n1CC(C)C 10.7%
COc1ccc(CCNC(=O)c2ccco2)cc1 3.87%
COc1ccccc1-c1nnc(SCC(=O)Nc2ccccc2)o1 4.25%
CC1CCc2c(sc(NC(=O)c3ccc(Cn4cc(Br)cn4)o3)c2C(N)=O)C1 (stereo unspecified) 8.16%
COc1ccc(-c2[nH]nc3c2C(c2ccncc2)C(C#N)=C(N)O3)cc1 (stereo unspecified) 0.015%
CCNC(=O)N1CCNC(=O)C1CC(=O)Nc1ccc(C(=O)OCC)cc1 (stereo unspecified) -0.745%
CCn1c(SCC(=O)Nc2nc3ccc(OC)cc3s2)nnc1-c1ccoc1C 4.77%
CC(C)(C)c1cc(CN2CCN(CCC#N)CC2)cc(C(C)(C)C)c1O -7.06%
CCOCCCNC(=O)Cc1cc(=O)[nH]c(=O)[nH]1 26.3%
COc1cccc(Oc2ccc(N)cc2)c1 5.52%
Fc1ccccc1OCCSc1nc2ccccc2o1 -8.88%
CCCOc1ccccc1-c1nc(SCCC(=O)O)n[nH]1 24%
CC(C)OCCCNC(=O)C1CC(=O)N(C2CCCCCCC2)C1 (stereo unspecified) 16.3%
Cc1cc2c(=O)n(C)c(SCC(=O)c3cc4ccccc4o3)nc2s1 3.24%
O=C(NCCCN1CCN(c2ccccc2F)CC1)C1CCC(=O)N1C1CCCCC1 (stereo unspecified) 1.73%
Cc1cc(C)c(C#N)c(SCS(=O)c2ccc(C(C)(C)C)cc2)n1 (stereo unspecified) 4.51%
CCOC(=O)c1ccc(NC(=O)CSc2nnc(COc3ccccc3OC)n2C)cc1 7.25%
COc1ccccc1N1CCN(CCCCOc2ccc(F)cc2)CC1 0.215%
O=C(O)c1cccc2c1C(=O)N(C1CCCCC1)C2 16.2%
CCOC(=O)C1(C(F)(F)F)N=C(N(C)C)OC(N(C)C)=N1 23.1%
COC(=O)C1=C(C)NC2=C(C(=O)c3ccccc32)C1c1ccc(-c2ccc(C(=O)O)cc2)o1 (stereo unspecified) 7.73%
COc1ccc(CC(=O)Nc2c3c(nn2-c2cccc(Cl)c2)CS(=O)C3)cc1 (stereo unspecified) 11.2%
CSCCC(NC(=O)C1CCC(C)CC1)C(=O)NCc1ccco1 (stereo unspecified) 11.6%
O=C(c1ccc(O)cc1)c1ccc(C(=O)O)c(C(=O)O)c1 -8.85%
O=C(CSc1nc2cc3c(cc2c(=O)n1CCC1=CCCCC1)OCO3)NCc1ccco1 15.2%
CC(=O)NC(Cc1ccc(F)cc1)C(=O)O (stereo unspecified) 10.5%
Cc1ccc(-c2nnn(CC(=O)N(CCO)C(C(=O)NC(C)(C)C)c3ccncc3)n2)cc1 (stereo unspecified) 9.36%
CCS(=O)(=O)N1CCCC(C(=O)NCc2ccc(C)cc2)C1 (stereo unspecified) 13.3%
CNC(=O)C1CC(=O)N(Cc2ccc3c(c2)OCO3)C(=Nc2ccc(F)cc2)S1 (stereo unspecified) 13%
CCOC(=O)c1ccc(N2C(=O)CC(N3CCC(C(=O)OCC)CC3)C2=O)cc1 (stereo unspecified) -0.58%
CN(C)CC(O)COc1ccc(C(C)(C)c2ccc(OCC(O)CN(C)C)cc2)cc1 (stereo unspecified) 0.48%
CCn1c(SCC(=O)Nc2ccccc2F)nc2c(c1=O)SC(C)C2 (stereo unspecified) -1.83%
Cc1occc1C(=O)Nc1nnc(C2CCCCC2)s1 9.21%
CCn1cc(C(=O)NCc2ccc(OC)cc2OC)c(=O)c2ccc(C)nc21 -3.58%
CCOC(=O)c1sc(=S)n(-c2cccc(OC)c2)c1N 5.37%
Cc1ccc(N2C(=O)CC(NCc3ccc4c(c3)OCO4)C2=O)cc1Cl (stereo unspecified) 24.4%
Cc1cccc(N(CC(O)CN(C)C)S(=O)(=O)c2ccccc2)c1 (stereo unspecified) -22.7%
C=CCN1C(=O)C(O)(CC(=O)c2ccc(Cl)cc2)c2ccccc21 (stereo unspecified) 8.76%
c1ccc(-n2ncc3c2ncn2c(C4CCCCC4)nnc32)cc1 14.3%
O=C(NCc1ccc2c(c1)OCO2)C1CCCN(S(=O)(=O)c2cccs2)C1 (stereo unspecified) 7.05%
CC1(C)CC(=O)C=C(NCc2ccncc2)C1 -1.25%
O=C1C2(c3ccccc3)CN(CCCO)CC1(c1ccccc1)CN(CCCO)C2 0.125%
O=C(CSc1n[nH]c(-c2cccnc2)n1)Nc1ccnc2ccccc12 -1.01%
COc1cc(OC)cc(C(=O)NCCSCc2ccco2)c1 4.01%
O=C(CN1CCN(c2nc(-c3ccccc3)cs2)CC1)NCc1ccc2c(c1)OCO2 13.6%
O=P(O)(CN1CCCCC1)CN1CCCCC1 8.65%
CCCSc1nc2c(c(=O)n(C)c(=O)n2C)n1Cc1ccc(C)cc1 -3.43%
Cc1ccn2cc(-c3nonc3C)cc2c1 17.2%
CCCCCN(C(=O)NC(=O)Nc1ccccc1C)S(C)(=O)=O 18.8%
CCOC(=O)C1CCN(C(=O)C2CCN(S(=O)(=O)c3c(C)noc3C)CC2)CC1 -18.4%
CCOC(=O)C1CCN(C(=O)CSc2cc(=O)n(C)c3ccccc23)CC1 7.27%
CC(C)(O)C#Cc1ccc(C(=O)N2CCC(C(N)=O)(N3CCCCC3)CC2)cc1 0.925%
COc1ccc(-c2nnn(CC(=O)N(CCO)C(C(=O)NC3CCCC3)c3ccc(F)cc3)n2)cc1 (stereo unspecified) 3.14%
COC(=O)Nc1ccc(S(=O)(=O)N(C)CC(F)(F)C(F)F)cc1 13.5%
COc1ccc(NC(=O)CCNC(=O)Cn2ccc3ccccc3c2=O)c(OC)c1 29.1%
Clc1ccc(CSc2nnc([C@@H]3CCCN3)o2)cc1 13.7%
COc1ccc(C2C(C(=O)N3CCN(c4ccc(OC)cc4)CC3)c3ccccc3C(=O)N2C)cc1 (stereo unspecified) 8.23%
c1ccc(-c2cc(-c3nnc4sc(-c5ccccn5)nn34)[nH]n2)cc1 8.74%
COC(=O)[C@H](C)NC(=O)Nc1ccc(OC(F)(F)F)cc1 4.04%
COc1ccccc1CNC(=O)C1CCCN(S(=O)(=O)c2cccc3cccnc23)C1 (stereo unspecified) 5.61%
CC1(C)SC2c3ccccc3C(=O)N2[C@@H]1C(=O)NCc1ccco1 (stereo partly specified) -5.49%
O=C(NCc1cccnc1)c1cn(-c2ccccc2)nc1-c1cccs1 0.865%
COC(=O)c1ccc(CN(c2ccccc2OC)S(=O)(=O)c2cccs2)o1 -0.725%
CCCS(=O)(=O)N1CCCC(C(=O)N2CCN(c3ccccc3)CC2)C1 (stereo unspecified) 4.18%
CCN1C(=O)/C(=C\N2CCN(c3cccc(Cl)c3)CC2)SC1=S 11.5%
COc1cccc(NC(=O)c2ccccc2SC)c1 12.3%
Cc1cccc(N2CCN(C(=O)c3cc4c(=O)[nH]c5ccccc5c4n3C)CC2)c1C 8.97%
CCNS(=O)(=O)c1ccc(NC(=O)Nc2cccc(C(F)(F)F)c2)cc1 12.9%
C=C(C)Cn1c(N2CCCC2)nc2c1c(=O)[nH]c(=O)n2C 13.6%
COc1ccc(OC)c(Nc2nc(-c3ccc(O)c(O)c3)cs2)c1 15.1%
CCOc1ccc(NC(=O)CC2NCCNC2=O)cc1 (stereo unspecified) 2.46%
Cc1ccc(C)c(N2CCN(C(=O)CCc3nc4ccccc4[nH]3)CC2)c1 18.5%
S=C1SCN(CCN2CCOCC2)CN1Cc1ccccc1 16%
O=C(CC(NCCN1CCOCC1)C(=O)O)Nc1cccc(Cl)c1 (stereo unspecified) -2.21%
O=C(Nc1ccc2c(c1)OCCO2)C1CCCN(c2ncccn2)C1 (stereo unspecified) 4.42%
CCOC(=O)Cn1c(=O)oc2cc(S(=O)(=O)NCC3CCCO3)ccc21 (stereo unspecified) 15%
OC(COc1ccccc1)Cn1cc(Br)cn1 (stereo unspecified) 3.79%
Cc1ccc(NC(=O)CCNS(=O)(=O)c2ccc3c(c2)oc(=O)n3C)cc1C 15.7%
O=C(C(Cc1ccccc1)n1cccc1)N1CCN(C2CCCCC2)CC1 (stereo unspecified) 14.7%
C/C(=N\O)C1(C)N(O)C(C)(C)C(c2ccc(Br)cc2)=[N+]1[O-] (stereo unspecified) 0.945%
COc1ccc2c(Cl)c(-c3nnco3)sc2c1 9.28%
CCCCn1c(SCc2ncc(-c3ccccc3)o2)nc2cc(S(N)(=O)=O)ccc21 20.9%
CC(=O)C1C(c2cccc(Oc3ccccc3)c2)NC(=O)NC1(O)C(F)(F)F (stereo unspecified) 6.73%
CC(C(=O)O)N1C(=O)c2cccc3cccc1c23 (stereo unspecified) -0.13%
Cc1nc(Nc2ccc3c(c2)OCCO3)c2nnn(Cc3ccccc3Cl)c2n1 1.64%
CC(=O)O[C@]1(C(C)=O)CC[C@H]2[C@@H]3C=C(C)C4=CC(=O)CC[C@]4(C)[C@H]3CC[C@@]21C 9.71%
COC(=O)c1cc(Cl)c(NC(=O)c2ccco2)cc1OC 13%
CS(=O)(=O)N(CC(=O)NCc1ccco1)c1ccc2c(c1)OCO2 -0.135%
Cc1cc(C(=O)O)c(S(C)(=O)=O)s1 21.7%
COC(=O)N1CN(C(=O)OC)CN(C(=O)OC)C1 4.11%
Cc1ccc2nc(S(=O)(=O)O)[nH]c2c1 -4.08%
Cc1ccc(Oc2ccc(N)cc2)cc1 -0.695%
CC1C=CCC2C(=O)N(c3cccc(C(=O)N4CCCCCC4)c3)C(=O)C12 (stereo unspecified) 19%

inhibition, active:
COc1ccccc1CNC(=O)C1CCN(S(C)(=O)=O)CC1 35.9%
